Reference: PMC2861555 (International journal of radiation biology, 2009)
Read-outs that look alike come from different tables or passages of the source. Marks after values point to notes of the source that are not given here.

Columns and labels:
[1] = assay type: in vivo, rat; conditions: for administered uranium excreted (bile + urine): 24 h collection
Summary of the method: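 Bile duct-cannulated rats got uranium 1 mg U kg−1 s.c., then were housed singly in metabolic cages. A single s.c. 300 µmol kg−1 dose of test compound followed at 1, 2 or 4 h post-uranium. Bile and urine were collected for 24 h. Uranium was measured by ICP-MS, triplicate runs averaged. Data are mean ± SEM; one-tailed t-test assuming unequal variances, p<0.05.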

[2] = assay type: in vivo, rat; conditions: for Bile/Urine (%): bile share of U excretion / Bile/Urine (%): urine share of U excretion / % Administered Dose Excreted: 24 h; for Reduction (%) of renal uranium vs control / reduction of bone actinide content vs control: 24 h post-metal; for % Administered Dose Excreted: bile + urine; for Renal Conc.: kidneys removed 24 h post-metal; for Kidney U Conc. / Liver U Conc. / Lung U Conc. / Spleen U Conc. / Bone (femur) U Conc.: tissue 24 h post-metal; for Bone (femur) U Conc.: bone + bone marrow; for reduction of bone actinide content vs control: femur
[3] = primates, dose 63.3 µmol kg^−1 day^−1; ref Bergeron et al., 2006b; cited from earlier work
[4] = Multiple dose chelator administration in non-bile duct-cannulated; assay type: in vivo, rat; conditions: for % Administered Dose Excreted / Total U Excretion: urine + feces
Summary of the method: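 Intact rats got uranyl acetate 1 mg U kg−1 s.c. (left flank), then test compound or DTPA 300 µmol kg−1 s.c. (right flank) immediately and at 24-h intervals (4 doses). Rats were caged singly with chow and water ad libitum. Urine and feces were collected every 24 h. Kidneys and other tissues were taken 24 h after the last dose. Uranium was measured by ICP-MS in triplicate; data are mean ± SEM.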

[5] = test system: rats; conditions: ref Bergeron et al., cited from earlier work
[6] = single 300 µmol kg^−1 s.c. dose given 1 h post-uranium
[7] = single 300 µmol kg^−1 s.c. dose given 2 h post-uranium
[8] = single 300 µmol kg^−1 s.c. dose given 4 h post-uranium
[9] = single dose 300 µmol kg^−1 s.c.
[10] = 24 h after last of 4 daily s.c. doses of 300 µmol kg^−1
[11] = Day 1, 300 µmol kg^−1 s.c. daily x 4
[12] = Day 2, 300 µmol kg^−1 s.c. daily x 4
[13] = Day 3, 300 µmol kg^−1 s.c. daily x 4
[14] = Day 4, 300 µmol kg^−1 s.c. daily x 4

Question: Which results are given for COCCOCCOCCOc1ccc(C2=N[C@@](C)(C(=O)O)CS2)c(O)c1 [compound 9, (S)-4,5-dihydro-2-[2-hydroxy-4-(3,6,9-trioxadecyloxy)phenyl]-4-methyl-4-thiazolecarboxylic acid]?
Answer: reduction in renal uranium content vs control [1, 6]: 74%; administered uranium excreted (bile + urine) [1, 6]: 34.6%; reduction in renal uranium content vs control [1, 7]: 68%; administered uranium excreted (bile + urine) [1, 7]: 28.5%; reduction in renal uranium content vs control [1, 8]: 35%; administered uranium excreted (bile + urine) [1, 8]: 28.6%; Bile/Urine (%): bile share of U excretion ([2]; single dose 150 µmol kg^−1 SC): 69%; Bile/Urine (%): urine share of U excretion ([2]; single dose 150 µmol kg^−1 SC): 31%; Reduction (%) of renal uranium vs control ([2]; single dose 150 µmol kg^−1 SC): 55%; % Administered Dose Excreted ([2]; single dose 150 µmol kg^−1 SC): 48.2%; Renal Conc. ([2]; single dose 150 µmol kg^−1 SC): 37 ± 16 ^b µg g^−1; Kidney U Conc. ([2]; single dose 150 µmol kg^−1 SC): 37 ± 16 ^b µg g^−1; Liver U Conc. ([2]; single dose 150 µmol kg^−1 SC): 1.6 ± 0.9 ^c µg g^−1; Lung U Conc. ([2]; single dose 150 µmol kg^−1 SC): 0.16 ± 0.13 µg/g; Spleen U Conc. ([2]; single dose 150 µmol kg^−1 SC): 0.20 ± 0.05 µg/g; Bone (femur) U Conc. ([2]; single dose 150 µmol kg^−1 SC): 2.1 ± 0.5 ^b µg g^−1; reduction of bone actinide content vs control ([2]; single dose 150 µmol kg^−1 s.c.): 42%; Bile/Urine (%): urine share of U excretion ([2]; single dose 300 µmol kg^−1 PO): 29%; Bile/Urine (%): bile share of U excretion ([2]; single dose 300 µmol kg^−1 PO, listed as C00009): 71%; Reduction (%) of renal uranium vs control ([2]; single dose 300 µmol kg^−1 PO): 57%; % Administered Dose Excreted ([2]; single dose 300 µmol kg^−1 PO): 43.5%; Renal Conc. ([2]; single dose 300 µmol kg^−1 PO): 36 ± 8 ^b µg g^−1; Kidney U Conc. ([2]; single dose 300 µmol kg^−1 PO): 36 ± 8 ^b µg g^−1; Liver U Conc. ([2]; single dose 300 µmol kg^−1 PO): 0.6 ± 0.2 ^c µg g^−1; Lung U Conc. ([2]; single dose 300 µmol kg^−1 PO): 0.10 ± 0.02 ^b µg g^−1; Spleen U Conc. ([2]; single dose 300 µmol kg^−1 PO): 0.13 ± 0.02 ^b µg g^−1; Bone (femur) U Conc. ([2]; single dose 300 µmol kg^−1 PO): 2.7 ± 1.2 µg/g; Bile/Urine (%): bile share of U excretion ([2]; single dose 300 µmol kg^−1 SC): 84%; Bile/Urine (%): urine share of U excretion ([2]; single dose 300 µmol kg^−1 SC): 16%; Reduction (%) of renal uranium vs control ([2]; single dose 300 µmol kg^−1 SC): 66%; % Administered Dose Excreted ([2]; single dose 300 µmol kg^−1 SC): ~52%; % Administered Dose Excreted ([2]; single dose 300 µmol kg^−1 SC, listed as C00009): 51.5%; Renal Conc. ([2]; single dose 300 µmol kg^−1 SC): 29 ± 6 ^b µg g^−1; Kidney U Conc. ([2]; single dose 300 µmol kg^−1 SC): 29 ± 6 ^b µg g^−1; Liver U Conc. ([2]; single dose 300 µmol kg^−1 SC): 0.9 ± 0.2 ^c µg g^−1; Lung U Conc. ([2]; single dose 300 µmol kg^−1 SC): 0.13 ± 0.02 µg/g; Spleen U Conc. ([2]; single dose 300 µmol kg^−1 SC): 0.18 ± 0.04 µg/g; Bone (femur) U Conc. ([2]; single dose 300 µmol kg^−1 SC): 1.9 ± 0.5 ^b µg g^−1; reduction of bone actinide content vs control [2, 9]: 48%; iron excretion [3]: 450 µg Fe kg^−1; Reduction (%) of renal uranium vs control [4, 10]: 62%; Renal Conc. [4, 10]: 12 ± 2 ^c µg g^−1; Fecal U Excretion [4, 11]: 478 ± 181 µg/kg; Urine U Excretion ([4]; Day 1, 300 µmol kg^−1 s.c. daily x 4, first dose immediately post-U): 205 ± 27 µg/kg; % Administered Dose Excreted [4, 11]: 68.3%; Total U Excretion [4, 11]: 683 ± 161 ^d µg kg^−1; Fecal U Excretion [4, 12]: 116 ± 46 µg/kg; Urine U Excretion [4, 12]: 39 ± 5 µg/kg; % Administered Dose Excreted [4, 12]: 15.5%; Total U Excretion [4, 12]: 155 ± 48 ^d µg kg^−1; Fecal U Excretion [4, 13]: 33 ± 4 µg/kg; Urine U Excretion [4, 13]: 23 ± 4 µg/kg; % Administered Dose Excreted [4, 13]: 5.6%; Total U Excretion [4, 13]: 56 ± 7 µg/kg; Fecal U Excretion [4, 14]: 25 ± 2 µg/kg; Urine U Excretion [4, 14]: 11 ± 1 µg/kg; % Administered Dose Excreted [4, 14]: 3.6%; Total U Excretion [4, 14]: 36 ± 1 µg/kg; administered dose of uranium excreted at the end of four days (urine + feces) ([4]; cumulative over 4 days, 300 µmol kg^−1 s.c. daily x 4): 93%; nephrotoxicity ([5]; rodent model, 2006b): virtually eliminated nephrotoxicity

Question: What does the source list for COCCOCCOCCOc1cccc(C2=N[C@@](C)(C(=O)O)CS2)c1O [compound 10, (S)-4,5-dihydro-2-[2-hydroxy-3-(3,6,9-trioxadecyloxy)phenyl]-4-methyl-4-thiazolecarboxylic acid]?
Answer: Bile/Urine (%): bile share of U excretion ([2]; single dose 150 µmol kg^−1 SC): 55%; Bile/Urine (%): urine share of U excretion ([2]; single dose 150 µmol kg^−1 SC): 45%; Reduction (%) of renal uranium vs control ([2]; single dose 150 µmol kg^−1 SC): 61%; % Administered Dose Excreted ([2]; single dose 150 µmol kg^−1 SC): 31.6%; Renal Conc. ([2]; single dose 150 µmol kg^−1 SC): 33 ± 8 ^b µg g^−1; Kidney U Conc. ([2]; single dose 150 µmol kg^−1 SC): 33 ± 8 ^b µg g^−1; Liver U Conc. ([2]; single dose 150 µmol kg^−1 SC): 1.2 ± 0.6 ^c µg g^−1; Lung U Conc. ([2]; single dose 150 µmol kg^−1 SC): 0.09 ± 0.02 ^b µg g^−1; Spleen U Conc. ([2]; single dose 150 µmol kg^−1 SC): 0.21 ± 0.01 ^c µg g^−1; Bone (femur) U Conc. ([2]; single dose 150 µmol kg^−1 SC): 3.4 ± 0.1 µg/g; Reduction (%) of renal uranium vs control ([2]; single dose 300 µmol kg^−1 PO): 62%; % Administered Dose Excreted ([2]; single dose 300 µmol kg^−1 PO): 25.7%; Renal Conc. ([2]; single dose 300 µmol kg^−1 PO): 32 ± 20 ^b µg g^−1; Kidney U Conc. ([2]; single dose 300 µmol kg^−1 PO): 32 ± 20 ^b µg g^−1; Liver U Conc. ([2]; single dose 300 µmol kg^−1 PO): 0.7 ± 0.4 ^c µg g^−1; Lung U Conc. ([2]; single dose 300 µmol kg^−1 PO): 0.13 ± 0.04 µg/g; Spleen U Conc. ([2]; single dose 300 µmol kg^−1 PO): 0.16 ± 0.05 µg/g; Bone (femur) U Conc. ([2]; single dose 300 µmol kg^−1 PO): 3.1 ± 1.1 µg/g; Bile/Urine (%): bile share of U excretion ([2]; single dose 300 µmol kg^−1 SC): 79%; Bile/Urine (%): urine share of U excretion ([2]; single dose 300 µmol kg^−1 SC): 21%; Reduction (%) of renal uranium vs control ([2]; single dose 300 µmol kg^−1 SC): 85%; % Administered Dose Excreted ([2]; single dose 300 µmol kg^−1 SC): 31.4%; Renal Conc. ([2]; single dose 300 µmol kg^−1 SC): 13 ± 6 ^b µg g^−1; Kidney U Conc. ([2]; single dose 300 µmol kg^−1 SC): 13 ± 6 ^b µg g^−1; Liver U Conc. ([2]; single dose 300 µmol kg^−1 SC): 0.8 ± 0.2 ^c µg g^−1; Lung U Conc. ([2]; single dose 300 µmol kg^−1 SC): 0.08 ± 0.02 ^b µg g^−1; Spleen U Conc. ([2]; single dose 300 µmol kg^−1 SC): 0.18 ± 0.03 µg/g; Bone (femur) U Conc. ([2]; single dose 300 µmol kg^−1 SC): 2.3 ± 0.6 ^b µg g^−1; reduction of bone actinide content vs control [2, 9]: 36%; nephrotoxicity [5]; 2008: did not present with any nephrotoxicity
